Reference: ChEMBL document CHEMBL1151473, “Posaconazole activity against Candida glabrata after exposure to caspofungin or amphotericin B” (2008)
≈ marks a conversion by molar mass, not a printed value. Calls of active or inactive are those of the source. The rule behind the calls is not given here.

What was measured:
Nakaseomyces glabratus [1] = test: Antifungal activity against Candida glabrata isolate 4205 after 48 hrs by broth microdilution method; type: functional; conditions: isolate 4205, 48 h
Outline: (§1)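 CLSI broth microdilution with final drug concentrations […], incubated at 35°C and read spectrophotometrically at 490 nm at 24 and 48 h. MIC is the first concentration giving 50% turbidity reduction versus control, or 90% for amphotericin B. Run in quintuplicate.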

Nakaseomyces glabratus [2] = test: Antifungal activity against Candida glabrata isolate 4370 after 48 hrs by broth microdilution method; type: functional; outline: as §1
Nakaseomyces glabratus [3] = test: Antifungal activity against Candida glabrata isolate 4198 after 48 hrs by broth microdilution method; type: functional; outline: as §1
Nakaseomyces glabratus [4] = test: Antifungal activity against Candida glabrata isolate 4293 after 48 hrs by broth microdilution method; type: functional; outline: as §1
Candida parapsilosis = test: Antifungal activity against Candida parapsilosis ATCC 22019 after 48 hrs by broth microdilution method; type: functional; conditions: Lodderomyces parapsilosis, ATCC 22019, 48 h; outline: as §1
Nakaseomyces glabratus [5] = test: Antifungal activity against Candida glabrata isolate 4293 assessed as viable yeast cells pretreated overnight with 0.25 ug/ml caspofungin measured at 0.5 ug/ml after 48 hrs; type: functional
Nakaseomyces glabratus [6] = test: Antifungal activity against Candida glabrata isolate 4198 pretreated overnight with 0.5 times of amphotericin B MIC measured after 48 hrs by broth microdilution method; type: functional
Nakaseomyces glabratus [7] = test: Antifungal activity against Candida glabrata isolate 4370 pretreated overnight with 0.5 times of caspofungin MIC measured after 48 hrs by broth microdilution method; type: functional
Nakaseomyces glabratus [8] = test: Antifungal activity against Candida glabrata isolate 4293 assessed as viable yeast cells pretreated overnight with 0.015 ug/ml caspofungin measured at 4 ug/ml measured after 48 hrs; type: functional
Nakaseomyces glabratus [9] = test: Antifungal activity against Candida glabrata isolate 4293 pretreated overnight with 0.125 times of amphotericin B MIC measured at 5 ug/disk after 24 hrs by halo assay; type: functional; conditions: read-out: IZ
Outline: (§2)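 Exposed or unexposed C. glabrata 4293 cells (1 x 10^6 CFU/ml) plated on Mueller-Hinton agar with methylene blue. 6-mm disks loaded with 20 µl posaconazole at 5 or 15 µg. Incubated at 35°C; inhibition zone diameters measured at 24 and 48 h; quintuplicate.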

Nakaseomyces glabratus [10] = test: Antifungal activity against Candida glabrata isolate 4293 assessed as viable yeast cells pretreated overnight with 0.015 ug/ml caspofungin measured at 0.5 ug/ml after 48 hrs; type: functional
Nakaseomyces glabratus [11] = test: Antifungal activity against Candida glabrata isolate 4293 pretreated overnight with 0.5 times of amphotericin B MIC measured after 48 hrs by broth microdilution method; type: functional
Nakaseomyces glabratus [12] = test: Antifungal activity against Candida glabrata isolate 4293 pretreated overnight with 0.5 times of caspofungin MIC measured at 5 ug/disk after 24 hrs by halo assay; type: functional; conditions: read-out: IZ; outline: as §2
Nakaseomyces glabratus [13] = test: Antifungal activity against Candida glabrata isolate 4293 pretreated overnight with 0.5 times of caspofungin MIC measured at 15 ug/disk after 24 hrs by halo assay; type: functional; conditions: read-out: IZ; outline: as §2
Nakaseomyces glabratus [14] = test: Antifungal activity against Candida glabrata isolate 4293 pretreated overnight with 0.125 times of caspofungin MIC measured at 15 ug/disk after 24 hrs by halo assay; type: functional; conditions: read-out: IZ; outline: as §2
Nakaseomyces glabratus [15] = test: Antifungal activity against Candida glabrata isolate 4293 pretreated overnight with 0.125 times of caspofungin MIC measured at 5 ug/disk after 24 hrs by halo assay; type: functional; conditions: read-out: IZ; outline: as §2
Nakaseomyces glabratus [16] = test: (§3) Antifungal activity against 2.44 x 10^8 CFU Candida glabrata isolate 4293 infected in CD1 mouse assessed as reduction in colony forming units treated with a therapeutic regimen of sterile saline solution from day 1 to day 2 followed by 15 mg/kg/day drug administration via oral gavage from day 3 to day 6 post […] challenge measured on day 7 postinfection relative to control; type: functional, organism-based
Outline: (§4)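 CD1 male mice, 25 g, made neutropenic with intraperitoneal cyclophosphamide at 200 mg/kg/day on days −4, +1 and +4. Infected intravenously with C. glabrata 4293 in 0.2 ml. Therapy starts 24 h postchallenge: sterile saline placebo, then once-daily oral gavage in 0.2 ml. Kidney pairs homogenized and plated on Sabouraud dextrose agar for CFU; seven to eight animals per group; medians reported.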

Nakaseomyces glabratus [17] = test: Antifungal activity against Candida glabrata isolate 4293 pretreated overnight with 0.5 times of caspofungin MIC measured after 48 hrs by broth microdilution method; type: functional
Nakaseomyces glabratus [18] = test: Antifungal activity against Candida glabrata isolate 4293 pretreated overnight with 0.5 times of amphotericin B MIC measured at 15 ug/disk after 24 hrs by halo assay; type: functional; conditions: read-out: IZ; outline: as §2
Nakaseomyces glabratus [19] = test: Antifungal activity against Candida glabrata isolate 4293 pretreated overnight with 0.125 times of amphotericin B MIC measured at 15 ug/disk after 24 hrs by halo assay; type: functional; conditions: read-out: IZ; outline: as §2
Nakaseomyces glabratus [20] = test: as §3, with “1.04” for “2.44”, “30” for “15”; type: functional, organism-based; outline: as §4
Nakaseomyces glabratus [21] = test: Antifungal activity against Candida glabrata isolate 4293 assessed as viable yeast cells pretreated overnight with 0.25 ug/ml caspofungin measured at 4 ug/ml measured after 48 hrs; type: functional
Nakaseomyces glabratus [22] = test: Antifungal activity against Candida glabrata isolate 4370 pretreated overnight with 0.5 times of amphotericin B MIC measured after 48 hrs by broth microdilution method; type: functional
Nakaseomyces glabratus [23] = test: Antifungal activity against Candida glabrata isolate 4293 pretreated overnight with 0.5 times of amphotericin B MIC measured at 5 ug/disk after 24 hrs by halo assay; type: functional; conditions: read-out: IZ; outline: as §2
Nakaseomyces glabratus [24] = test: Antifungal activity against Candida glabrata isolate 4293 at 15 ug/disk after 24 hrs by halo assay; type: functional; conditions: isolate 4293, 24 h, read-out: IZ; outline: as §2
Nakaseomyces glabratus [25] = test: Antifungal activity against Candida glabrata isolate 4198 pretreated overnight with 0.5 times of caspofungin MIC measured after 48 hrs by broth microdilution method; type: functional
Nakaseomyces glabratus [26] = test: Antifungal activity against Candida glabrata isolate 4205 pretreated overnight with 0.5 times of amphotericin B MIC measured after 48 hrs by broth microdilution method; type: functional
Nakaseomyces glabratus [27] = test: Antifungal activity against Candida glabrata isolate 4205 pretreated overnight with 0.5 times of caspofungin MIC measured after 48 hrs by broth microdilution method; type: functional
Nakaseomyces glabratus [28] = test: Antifungal activity against Candida glabrata isolate 4293 at 5 ug/disk after 24 hrs by halo assay; type: functional; conditions: isolate 4293, 24 h, read-out: IZ; outline: as §2

`OC(Cn1cncn1)(Cn1cncn1)c1ccc(F)cc1F` [FLUCONAZOLE] gave an MIC (Nakaseomyces glabratus [1]) of 1 µg/mL (≈ 3.27 µM), an MIC (Nakaseomyces glabratus [2]) of 16 µg/mL (≈ 52.2 µM) and an MIC (Nakaseomyces glabratus [3]) of over 64 µg/mL. For the same molecule, the MIC (Nakaseomyces glabratus [4]) was 32 µg/mL (≈ 104 µM) and the MIC (Candida parapsilosis) was 4 µg/mL (≈ 13.1 µM).
`CC[C@@H]([C@H](C)O)n1ncn(-c2ccc(N3CCN(c4ccc(OC[C@@H]5CO[C@@](Cn6cncn6)(c6ccc(F)cc6F)C5)cc4)CC3)cc2)c1=O` [POSACONAZOLE] was tested, and the Activity (Nakaseomyces glabratus [5]) was 6.2%, the MIC (Nakaseomyces glabratus [1]) was at most 0.03 µg/mL and the MIC (Nakaseomyces glabratus [6]) was 0.5 µg/mL (≈ 0.713 µM). For the same molecule, the MIC (Nakaseomyces glabratus [7]) was 0.125 µg/mL (≈ 0.178 µM), the Activity (Nakaseomyces glabratus [8]) was 0.01% and the zone of inhibition at 5 µg/disc (Nakaseomyces glabratus [9]) was 27 mm. It also gave an MIC (Nakaseomyces glabratus [2]) of 0.06 µg/mL (≈ 0.0856 µM), an Activity (Nakaseomyces glabratus [10]) of 6.2% and an MIC (Nakaseomyces glabratus [11]) of 0.25 µg/mL (≈ 0.357 µM). The zone of inhibition at 5 µg/disc (Nakaseomyces glabratus [12]) was 26.8 mm, the zone of inhibition at 15 µg/disc (Nakaseomyces glabratus [13]) was 29 mm and the zone of inhibition at 15 µg/disc (Nakaseomyces glabratus [14]) was 29.6 mm. The zone of inhibition at 5 µg/disc (Nakaseomyces glabratus [15]) was 28 mm, the Activity (Nakaseomyces glabratus [16]) was “Active” and the MIC (Nakaseomyces glabratus [17]) was 0.125 µg/mL (≈ 0.178 µM). It also gave a zone of inhibition at 15 µg/disc (Nakaseomyces glabratus [18]) of 29.8 mm, a zone of inhibition at 15 µg/disc (Nakaseomyces glabratus [19]) of 30 mm and an MIC (Nakaseomyces glabratus [3]) of 0.5 µg/mL (≈ 0.713 µM). The MIC (Nakaseomyces glabratus [4]) was 0.25 µg/mL (≈ 0.357 µM), the Activity (Nakaseomyces glabratus [20]) was “Active” and the MIC (Candida parapsilosis) was at most 0.03 µg/mL. It also gave an Activity (Nakaseomyces glabratus [21]) of 0.01%, an MIC (Nakaseomyces glabratus [22]) of 0.06 µg/mL (≈ 0.0856 µM) and a zone of inhibition at 5 µg/disc (Nakaseomyces glabratus [23]) of 28.4 mm. It also gave a zone of inhibition at 15 µg/disc (Nakaseomyces glabratus [24]) of 30 mm, an MIC (Nakaseomyces glabratus [25]) of 1 µg/mL (≈ 1.43 µM) and an MIC (Nakaseomyces glabratus [26]) of at most 0.03 µg/mL. For the same molecule, the MIC (Nakaseomyces glabratus [27]) was 0.06 µg/mL (≈ 0.0856 µM) and the zone of inhibition at 5 µg/disc (Nakaseomyces glabratus [28]) was 29 mm.
